According to ChEMBL document CHEMBL3351260, “A new efficient route to 7-aryl-6-fluoro-8-nitroquinolones as potent antibacterial agents” (2014):
Converted amounts (≈) assume the structure as drawn. The source made the active and inactive calls. The calls are words filed in the database; no cut-off is given here.

Experiments:
Staphylococcus aureus = assay: Antimicrobial activity against Staphylococcus aureus ATCC 6538 after 24 hrs by two-fold broth dilution method; type: functional; conditions: ATCC 6538, 24 h
In short: (§1)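 Bacteria were cultivated on Mueller Hinton medium and inoculated at 5·10⁵ bacteria/mL. Compounds were dissolved in DMSO, with DMSO loaded as the negative control. Samples were incubated at 37 °C for 24 h. The dilution susceptibility method followed the NCCLS standard for aerobically growing bacteria.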

Escherichia coli = assay: Antimicrobial activity against Escherichia coli ATCC 8739 after 24 hrs by two-fold broth dilution method; type: functional; conditions: ATCC 8739, 24 h; in short: as §1
Haemophilus influenzae = assay: Antimicrobial activity against Haemophilus influenzae ATCC 19418 after 24 hrs by two-fold broth dilution method; type: functional; conditions: ATCC 19418, 24 h; in short: as §1
Candida tropicalis [1] = assay: Antimicrobial activity against Candida tropicalis ATCC 1369 up to 100 ug/ml after 48 hrs by two-fold broth dilution method; type: functional, organism-based
In short: (§2)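 Fungi (yeasts C. tropicalis and S. cerevisiae, mould A. niger) grown in Sabouraud dextrose broth. Inoculum was 1·10³ fungi/mL. Compounds were dissolved in DMSO, which was also loaded as the negative control. Incubation was 30 °C for 48 h. The broth dilution method followed NCCLS reference methods for yeasts and filamentous fungi.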

Saccharomyces cerevisiae [2] = assay: Antimicrobial activity against Saccharomyces cerevisiae ATCC 9763 up to 100 ug/ml after 48 hrs by two-fold broth dilution method; type: functional, organism-based; in short: as §2
Bacillus spizizenii = assay: Antimicrobial activity against Bacillus subtilis ATCC 6633 after 24 hrs by two-fold broth dilution method; type: functional; conditions: ATCC 6633, 24 h; in short: as §1
Aspergillus niger [3] = assay: Antimicrobial activity against Aspergillus niger ATCC 6275 up to 100 ug/ml after 48 hrs by two-fold broth dilution method; type: functional, organism-based; in short: as §2
Candida tropicalis [4] = assay: Antimicrobial activity against Candida tropicalis ATCC 1369 after 48 hrs by two-fold broth dilution method; type: functional; conditions: ATCC 1369, 48 h; in short: as §2
Saccharomyces cerevisiae [5] = assay: microbe, parasite or virus in culture; conditions: ATCC 9763, 48 h
Aspergillus niger [6] = assay: Antimicrobial activity against Aspergillus niger ATCC 6275 after 48 hrs by two-fold broth dilution method; type: functional; conditions: ATCC 6275, 48 h; in short: as §2

Row | MIC (Staphylococcus aureus) [ng/mL] | MIC (Escherichia coli) [ng/mL] | MIC (Haemophilus influenzae) [ng/mL] | MIC (Bacillus spizizenii) [ng/mL] | MIC (Candida tropicalis [4]) [ng/mL] | MIC (Saccharomyces cerevisiae [5]) [ng/mL] | MIC (Aspergillus niger [6]) [ng/mL] | Structure (SMILES) | Activity (Candida tropicalis [1]) | Activity (Saccharomyces cerevisiae [2]) | Activity (Aspergillus niger [3])
1 | 150 (≈ 0.388 µM) | 3000 (≈ 7.77 µM) | 70 (≈ 0.181 µM) | 15 (≈ 0.0388 µM) | – | – | – | O=C(O)c1cn(C2CC2)c2c([N+](=O)[O-])c(-c3ccc(F)cc3)c(F)cc2c1=O | inactive | inactive | inactive
2 | – | – | – | – | 6000 (≈ 14.4 µM) | 12000 (≈ 28.8 µM) | 3000 (≈ 7.21 µM) | Clc1ccc(COC(Cn2ccnc2)c2ccc(Cl)cc2Cl)c(Cl)c1 (stereo unspecified) [MICONAZOLE] | inactive | inactive | inactive
3 | 150 (≈ 0.392 µM) | 3000 (≈ 7.85 µM) | 30 (≈ 0.0785 µM) | 15 (≈ 0.0392 µM) | – | – | – | Cc1ccc(-c2c(F)cc3c(=O)c(C(=O)O)cn(C4CC4)c3c2[N+](=O)[O-])cc1 | inactive | inactive | inactive
4 | 3 (≈ 0.00704 µM) | 25000 (≈ 58.6 µM) | 15 (≈ 0.0352 µM) | 0.07 (≈ 0.000164 µM) | – | – | – | COc1c(C)cc(-c2c(F)cc3c(=O)c(C(=O)O)cn(C4CC4)c3c2[N+](=O)[O-])cc1C | inactive | inactive | inactive
5 | 150 (≈ 0.377 µM) | 25000 (≈ 62.8 µM) | 150 (≈ 0.377 µM) | 30 (≈ 0.0753 µM) | – | – | – | COc1ccc(-c2c(F)cc3c(=O)c(C(=O)O)cn(C4CC4)c3c2[N+](=O)[O-])cc1 | inactive | inactive | inactive
6 | 150 (≈ 0.407 µM) | 3000 (≈ 8.15 µM) | 150 (≈ 0.407 µM) | 15 (≈ 0.0407 µM) | – | – | – | O=C(O)c1cn(C2CC2)c2c([N+](=O)[O-])c(-c3ccccc3)c(F)cc2c1=O | inactive | inactive | inactive
